Converted amounts (≈) assume the structure as drawn.
Tests used:
Aspergillus flavus = assay: Antifungal activity against Aspergillus flavus ATCC 9643 at 28 degC measured after 72 hr by microdilution method; format: functional; conditions: ATCC 9643, 72 h
In short: (§1)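 Fungi were kept on malt agar at 4 °C. Spores were washed off with sterile 0.85% saline containing 0.1% Tween 80 and adjusted to about 1.0×10⁵ per well. Compounds were dissolved in DMSO (1 mg/ml stock) and serially diluted in malt broth with inoculum in 96-well plates, 72 h at 28 °C, for MIC. MFC came from subculture into fresh broth for a further 72 h at 28 °C.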

Pseudomonas aeruginosa [1] = assay: Antibacterial activity against Pseudomonas aeruginosa ATCC 27853 at […] degC measured after 72 hr by microdilution method; format: functional; conditions: ATCC 27853, 72 h
In short: (§2)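 Bactericidal endpoint: after the 24 h broth microdilution (1.0×10⁴ CFU per well, LB broth, […] °C), wells were serially subcultured into plates of fresh broth and incubated a further 72 h. MBC was the lowest concentration with no visible growth, taken as 99.5% killing of the original inoculum.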

Bacillus cereus [2] = assay: Antibacterial activity against clinical isolate Bacillus cereus at […] degC measured after 24 hr by microdilution method; format: functional
In short: (§3)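 Bacteria suspended in sterile saline at 1.0×10⁵ CFU/ml and added at 1.0×10⁴ CFU per well to LB broth with compound (1 mg/ml) in 96-well plates. Incubated 24 h at […] °C. MIC was the lowest concentration without visible growth under a binocular microscope. OD 655 nm was read against a blank and a positive control.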

Aspergillus niger = assay: Antifungal activity against Aspergillus niger ATCC 6275 at 28 degC measured after 72 hr by microdilution method; format: functional; conditions: ATCC 6275, 72 h; in short: as §1
Salmonella typhimurium [3] = assay: Antibacterial activity against Salmonella enterica subsp. enterica serovar Typhimurium ATCC 13311 at […] degC measured after 24 hr by microdilution method; format: functional; conditions: ATCC 13311, 24 h; in short: as §3
Listeria monocytogenes [4] = assay: Antibacterial activity against Listeria monocytogenes NCTC 7973 at […] degC measured after 24 hr by microdilution method; format: functional; conditions: NCTC 7973, 24 h; in short: as §3
Escherichia coli [5] = assay: Antibacterial activity against Escherichia coli ATCC 35210 at […] degC measured after 72 hr by microdilution method; format: functional; conditions: ATCC 35210, 72 h; in short: as §2
Listeria monocytogenes [6] = assay: Antibacterial activity against Listeria monocytogenes NCTC 7973 at […] degC measured after 72 hr by microdilution method; format: functional; conditions: NCTC 7973, 72 h; in short: as §2
Staphylococcus aureus [7] = assay: Antibacterial activity against Staphylococcus aureus ATCC 6538 at […] degC measured after 72 hr by microdilution method; format: functional; conditions: ATCC 6538, 72 h; in short: as §2
Micrococcus flavus [8] = assay: Antibacterial activity against Micrococcus flavus ATCC 10240 at […] degC measured after 24 hr by microdilution method; format: functional; conditions: ATCC 10240, 24 h; in short: as §3
Aspergillus fumigatus = assay: Antifungal activity against plant isolate Aspergillus fumigatus at 28 degC measured after 72 hr by microdilution method; format: functional; in short: as §1
Proteus mirabilis [9] = assay: Antibacterial activity against Proteus mirabilis at […] degC measured after 72 hr by microdilution method; format: functional; in short: as §2
Penicillium ochrochloron = assay: Antifungal activity against Penicillium ochrochloron ATCC 9112 at 28 degC measured after 72 hr by microdilution method; format: functional; conditions: ATCC 9112, 72 h; in short: as §1
Proteus mirabilis [10] = assay: Antibacterial activity against Proteus mirabilis at […] degC measured after 24 hr by microdilution method; format: functional; in short: as §3
Bacillus cereus [11] = assay: Antibacterial activity against clinical isolate Bacillus cereus at […] degC measured after 72 hr by microdilution method; format: functional; in short: as §2
Trichoderma viride = assay: Antifungal activity against Hypocrea rufa IAM 5061 at 28 degC measured after 72 hr by microdilution method; format: functional; conditions: IAM 5061, 72 h; in short: as §1
Micrococcus flavus [12] = assay: Antibacterial activity against Micrococcus flavus ATCC 10240 at […] degC measured after 72 hr by microdilution method; format: functional; conditions: ATCC 10240, 72 h; in short: as §2
Pseudomonas aeruginosa [13] = assay: Antibacterial activity against Pseudomonas aeruginosa ATCC 27853 at […] degC measured after 24 hr by microdilution method; format: functional; conditions: ATCC 27853, 24 h; in short: as §3
Aspergillus versicolor = assay: Antifungal activity against Aspergillus versicolor ATCC 11730 at 28 degC measured after 72 hr by microdilution method; format: functional; conditions: ATCC 11730, 72 h; in short: as §1
Salmonella typhimurium [14] = assay: Antibacterial activity against Salmonella enterica subsp. enterica serovar TyphimuriumATCC 13311 at […] degC measured after 72 hr by microdilution method; format: functional, Salmonella enterica subsp. enterica serovar Typhimurium; conditions: ATCC 13311, 72 h; in short: as §2
Staphylococcus aureus [15] = assay: Antibacterial activity against Staphylococcus aureus ATCC 6538 at […] degC measured after 24 hr by microdilution method; format: functional; conditions: ATCC 6538, 24 h; in short: as §3
Talaromyces funiculosus = assay: Antifungal activity against Talaromyces funiculosus ATCC 36839 at 28 degC measured after 72 hr by microdilution method; format: functional; conditions: ATCC 36839, 72 h; in short: as §1
Escherichia coli [16] = assay: Antibacterial activity against Escherichia coli ATCC 35210 at […] degC measured after 24 hr by microdilution method; format: functional; conditions: ATCC 35210, 24 h; in short: as §3
Fulvia fulva = assay: Antifungal activity against Passalora fulva TK5318 at 28 degC measured after 72 hr by microdilution method; format: functional; conditions: TK5318, 72 h; in short: as §1

SMILES	MFC (Aspergillus flavus) [µM]	MIC (Aspergillus flavus) [µM]	MBC (Pseudomonas aeruginosa [1]) [µM]	MIC (Bacillus cereus [2]) [µM]	MFC (Aspergillus niger) [µM]	MIC (Aspergillus niger) [µM]	MIC (Salmonella typhimurium [3]) [µM]	MIC (Listeria monocytogenes [4]) [µM]	MBC (Escherichia coli [5]) [µM]	MBC (Listeria monocytogenes [6]) [µM]	MBC (Staphylococcus aureus [7]) [µM]	MIC (Micrococcus flavus [8]) [µM]	MFC (Aspergillus fumigatus) [µM]	MIC (Aspergillus fumigatus) [µM]	MBC (Proteus mirabilis [9]) [µM]	MFC (Penicillium ochrochloron) [µM]	MIC (Penicillium ochrochloron) [µM]	MIC (Proteus mirabilis [10]) [µM]	MBC (Bacillus cereus [11]) [µM]	MFC (Trichoderma viride) [µM]	also measured
COc1cc(Cc2nnc(Nc3ccc([N+](=O)[O-])cc3)s2)c(S(=O)(=O)N2CCCCC2)cc1OC	38.6 (≈ 20.1 µg/mL)	19.3 (≈ 10 µg/mL)	19.3 (≈ 10 µg/mL)	19.3 (≈ 10 µg/mL)	38.6 (≈ 20.1 µg/mL)	19.3 (≈ 10 µg/mL)	9.7 (≈ 5.04 µg/mL)	19.3 (≈ 10 µg/mL)	38.6 (≈ 20.1 µg/mL)	77.2 (≈ 40.1 µg/mL)	77.2 (≈ 40.1 µg/mL)	19.3 (≈ 10 µg/mL)	38.6 (≈ 20.1 µg/mL)	19.3 (≈ 10 µg/mL)	77.2 (≈ 40.1 µg/mL)	38.6 (≈ 20.1 µg/mL)	19.3 (≈ 10 µg/mL)	38.6 (≈ 20.1 µg/mL)	38.6 (≈ 20.1 µg/mL)	19.3 (≈ 10 µg/mL)	MIC (Trichoderma viride): 9.7 µM (≈ 5.04 µg/mL); MBC (Micrococcus flavus [12]): 38.6 µM (≈ 20.1 µg/mL); MIC (Pseudomonas aeruginosa [13]): 9.7 µM (≈ 5.04 µg/mL); MFC (Aspergillus versicolor): 38.6 µM (≈ 20.1 µg/mL); MIC (Aspergillus versicolor): 19.3 µM (≈ 10 µg/mL); MBC (Salmonella typhimurium [14]): 19.3 µM (≈ 10 µg/mL); MIC (Staphylococcus aureus [15]): 38.6 µM (≈ 20.1 µg/mL); MFC (Talaromyces funiculosus): 38.6 µM (≈ 20.1 µg/mL); MIC (Talaromyces funiculosus): 19.3 µM (≈ 10 µg/mL); MIC (Escherichia coli [16]): 19.3 µM (≈ 10 µg/mL); MFC (Fulvia fulva): 19.3 µM (≈ 10 µg/mL); MIC (Fulvia fulva): 9.7 µM (≈ 5.04 µg/mL)
COc1cc(Cc2nnc(Nc3ccc(C(F)(F)F)cc3)s2)c(S(=O)(=O)N2CCCCC2)cc1OC	36.8 (≈ 20 µg/mL)	18.4 (≈ 9.98 µg/mL)	18.4 (≈ 9.98 µg/mL)	9.2 (≈ 4.99 µg/mL)	36.8 (≈ 20 µg/mL)	18.4 (≈ 9.98 µg/mL)	9.2 (≈ 4.99 µg/mL)	18.4 (≈ 9.98 µg/mL)	36.8 (≈ 20 µg/mL)	73.6 (≈ 39.9 µg/mL)	36.8 (≈ 20 µg/mL)	9.2 (≈ 4.99 µg/mL)	36.8 (≈ 20 µg/mL)	9.2 (≈ 4.99 µg/mL)	73.6 (≈ 39.9 µg/mL)	36.8 (≈ 20 µg/mL)	18.4 (≈ 9.98 µg/mL)	36.8 (≈ 20 µg/mL)	18.4 (≈ 9.98 µg/mL)	18.4 (≈ 9.98 µg/mL)	MIC (Trichoderma viride): 9.2 µM (≈ 4.99 µg/mL); MBC (Micrococcus flavus [12]): 18.4 µM (≈ 9.98 µg/mL); MIC (Pseudomonas aeruginosa [13]): 9.2 µM (≈ 4.99 µg/mL); MFC (Aspergillus versicolor): 18.4 µM (≈ 9.98 µg/mL); MIC (Aspergillus versicolor): 9.2 µM (≈ 4.99 µg/mL); MBC (Salmonella typhimurium [14]): 18.4 µM (≈ 9.98 µg/mL); MIC (Staphylococcus aureus [15]): 18.4 µM (≈ 9.98 µg/mL); MFC (Talaromyces funiculosus): 18.4 µM (≈ 9.98 µg/mL); MIC (Talaromyces funiculosus): 9.2 µM (≈ 4.99 µg/mL); MIC (Escherichia coli [16]): 18.4 µM (≈ 9.98 µg/mL); MFC (Fulvia fulva): 18.4 µM (≈ 9.98 µg/mL); MIC (Fulvia fulva): 9.2 µM (≈ 4.99 µg/mL)
COc1cc(Cc2nnc(Nc3ccc(Cl)cc3)s2)c(S(=O)(=O)N2CCN(C)CC2)cc1OC	38.2 (≈ 20 µg/mL)	19.1 (≈ 10 µg/mL)	76.4 (≈ 40 µg/mL)	19.1 (≈ 10 µg/mL)	38.2 (≈ 20 µg/mL)	19.1 (≈ 10 µg/mL)	9.6 (≈ 5.03 µg/mL)	19.1 (≈ 10 µg/mL)	76.4 (≈ 40 µg/mL)	76.4 (≈ 40 µg/mL)	76.4 (≈ 40 µg/mL)	9.6 (≈ 5.03 µg/mL)	38.2 (≈ 20 µg/mL)	9.6 (≈ 5.03 µg/mL)	76.4 (≈ 40 µg/mL)	38.2 (≈ 20 µg/mL)	19.1 (≈ 10 µg/mL)	38.2 (≈ 20 µg/mL)	38.2 (≈ 20 µg/mL)	19.1 (≈ 10 µg/mL)	MIC (Trichoderma viride): 9.6 µM (≈ 5.03 µg/mL); MBC (Micrococcus flavus [12]): 19.1 µM (≈ 10 µg/mL); MIC (Pseudomonas aeruginosa [13]): 19.1 µM (≈ 10 µg/mL); MFC (Aspergillus versicolor): 38.2 µM (≈ 20 µg/mL); MIC (Aspergillus versicolor): 38.2 µM (≈ 20 µg/mL); MBC (Salmonella typhimurium [14]): 38.2 µM (≈ 20 µg/mL); MIC (Staphylococcus aureus [15]): 38.2 µM (≈ 20 µg/mL); MFC (Talaromyces funiculosus): 38.2 µM (≈ 20 µg/mL); MIC (Talaromyces funiculosus): 19.1 µM (≈ 10 µg/mL); MIC (Escherichia coli [16]): 19.1 µM (≈ 10 µg/mL); MFC (Fulvia fulva): 19.1 µM (≈ 10 µg/mL); MIC (Fulvia fulva): 9.6 µM (≈ 5.03 µg/mL)

— ChEMBL document CHEMBL3045677, “Sulfonamide-1,2,4-thiadiazole derivatives as antifungal and antibacterial agents: synthesis, biological evaluation, lipophilicity, and conformational studies” (2010)
